High-throughput results (PubChem)
Compounds with a hit are over-represented: about 1.6% of the library has one in this group of screens.
DAGLB inh – blocks human DAGLB lipase activity; HEK293T DAGLB membrane lysate, EnzChek fluorogenic substrate; 340,000 tested, 0.059% active; inhibition, % at 5.17 µM; Q8NCG7; in the data active = inhibition above about 34%;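 note: 0% = enzyme with vehicle and 100% = wells lacking enzyme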
SIAE inh – human SIAE inhibition, primary screen. SIAE FP-Rh probe binding, fluorescence polarization. inhibition, % at 9.66 µM. 370,000 tested, 0.69% active;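 active = inhibition above a cutoff: mean of compounds within the control limits plus 3 SD of those, cut at about 17% in these data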;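 note: 0% = plate median of compound wells and 100% = probe without SIAE protein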
Target sequence (Q9HAT2 whole entry, looked up): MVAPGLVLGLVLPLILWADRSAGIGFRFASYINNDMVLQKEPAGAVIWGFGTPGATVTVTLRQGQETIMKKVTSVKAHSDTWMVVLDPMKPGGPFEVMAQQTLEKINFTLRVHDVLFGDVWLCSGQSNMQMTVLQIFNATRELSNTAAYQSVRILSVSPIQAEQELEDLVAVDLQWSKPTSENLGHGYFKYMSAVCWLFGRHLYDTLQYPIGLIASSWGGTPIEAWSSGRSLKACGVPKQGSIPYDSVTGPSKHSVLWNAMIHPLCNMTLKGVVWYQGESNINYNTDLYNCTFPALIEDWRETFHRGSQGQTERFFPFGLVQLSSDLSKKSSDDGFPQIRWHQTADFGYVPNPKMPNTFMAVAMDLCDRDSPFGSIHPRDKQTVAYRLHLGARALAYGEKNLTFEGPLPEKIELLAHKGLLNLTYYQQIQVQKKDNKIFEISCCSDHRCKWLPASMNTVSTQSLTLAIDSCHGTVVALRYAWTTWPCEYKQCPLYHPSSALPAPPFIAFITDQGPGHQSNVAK
ABHD4 inh – ABHD4 (mouse) inhibition, primary FP screen | Q8VD66 | purified mABHD4, FP-Rh probe fluorescence polarization | inhibition, % at 8.92 µM | 370,000 tested, 0.54% active | AID 720543;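 active = inhibition exceeding the mean over every tested compound plus 3 SD, cut at about 30% in these data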;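 note: 0% = plate median of compound wells and 100% = S159A mutant with DMSO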
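Test system: mABHD4 protein | Buffer or medium: HEPES pH 7.0 buffer, 150 mM NaCl, 0.01% Pluronic F-127 | Probe or stimulus: FP-Rh fluorescent activity-based probe, added after compound pre-incubation | Timing: Pre-incubation 45 min, probe exposure 60 min, at 25 °C | Technique: Fluorescence polarization, excitation 525 nm, emission 598 nm, BODIPY TMR filters | Repeats: Single well per compound (singlicate)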
HTRA1 inh – inhibitors of human serine peptidase HTRA1; AID 504803; inhibition, % at 5.96 µM; Q92743; 340,000 tested, 0.5% active; recombinant HTRA1, FP-rhodamine activity-based probe, fluorescence polarization; in the data active = inhibition above about 36%;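 note: 0% = enzyme with DMSO and 100% = wells lacking enzyme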
TCR-CD3 inh – human TCR-CD3 binding inhibition; TAMRA-labeled TCR probe fluorescence, biochemical; 360,000 tested, 0.37% active; inhibition, % at 9.4 µM; in the data active = inhibition above about 19%;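 note: recombinant mutant TCR 2C K166C tagged with TAMRA read by polarization; 0% = receptor in buffer alone and 100% = receptor with positive control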
SIAE inh conf – confirmation of human SIAE inhibitors | shares compounds with SIAE inh | SIAE FP-Rh activity-based probe, fluorescence polarization | inhibition, % at 9.66 µM | 2,300 tested, 13% active | AID 1117263;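 active = mean inhibition of the replicates above the hit cutoff set in the primary screen, cut at about 17% in these data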;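 note: 0% = SIAE with DMSO and probe and 100% = probe without SIAE; inhibitors lower polarization as more probe stays unbound to SIAE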
* hit, by the source's call; . = not tested or not shown.

SMILES	DAGLB inh	SIAE inh	ABHD4 inh	HTRA1 inh	TCR-CD3 inh	SIAE inh conf
CSc1ccc(/C=C/C(=O)c2ccc(NC(=O)C(C)C)cc2)cc1	-3	-33	-44	-73	12	.
O=C(NCc1ccc(F)cc1)C1CCCN1C(=O)Nc1ccc(Cl)cc1 (stereo not drawn)	-1	17*	-4	4	4	0
C(=N\Nc1nc(Nc2ccccc2)nc(N2CCOCC2)n1)/c1c[nH]c2ccccc12	.	19*	15	.	-9	24*
O=C(N/N=C\c1ccc(O)c([N+](=O)[O-])c1)C1COc2ccccc2O1 (stereo not drawn)	8	12	2	5	-2	.
CCc1ccccc1NC(=O)CN(C)C(=O)CSc1nn(-c2ccc(F)cc2)c(=S)s1	2	18*	-11	-9	-1	0
CCC(=O)OCCCN1C(=O)CCC12CCC(C)CC2 (stereo not drawn)	.	-7	0	.	.	.
Cc1ccc([N+](=O)[O-])c(NC(=O)COC(=O)C2CC3CCCC(C2)C3=O)c1C (stereo not drawn)	-1	-1	-2	3	-1	.
O=C(Cn1c(-c2cncs2)nc2ccccc21)NC1CCCCC1	.	0	4	.	.	.
Cc1cc(OC(=O)c2c(Cl)cc(Cl)cc2Cl)nc(C)n1	-2	3	1	3	-5	.
COc1ccccc1CCNC(C)CCc1ccc(O)cc1 (stereo not drawn)	-1	0	0	11	0	.
CC1(C)CC(=O)c2cc(N=C/C(C(=O)c3ccccc3)=C(\O)c3ccccc3)c(=O)oc2C1	-8	17*	3	8	6	1
O=S1(=O)N[C@@H](Cc2ccccc2)COc2cccc(N3CCCC3)c21	.	-2	-4	.	1	.
COc1cc(/C=C2\C(=O)NN(c3ccccc3)C2=O)ccc1OCC(N)=O	.	7	6	.	5	.
COC(=O)[C@]12C[C@H](CC(=O)N3CCN(C(=O)C4CC4)CC3)C(=O)N(Cc3ccc(Cl)cc3Cl)C1=C[C@H](C(C)C)O[C@@H]2C1CC1	.	-3	-9	.	.	.
COCCCNC(=O)/C(C#N)=C/c1ccc(F)cc1	1	33*	-1	2	6	0
O=C(Oc1c(CN2CCOCC2)cc(Cl)c2cccnc12)c1ccc(F)cc1	1	4	6	30	7	.
COC(=O)C1CN(C2CCCC2)CCS(=O)(=O)N1Cc1ccc(OC)cc1 (stereo not drawn)	.	6	-1	.	.	.
Cc1[nH]c2ccccc2c1/C=N/Nc1nc(Nc2ccc(F)cc2)nc(N2CCOCC2)n1	1	-3	3	3	2	.
O=C(Nc1nc2c(Br)cccc2s1)c1ccc2c(c1)OCCO2	.	22*	-30	.	.	-60
Cc1ccc(OC(=S)Nc2ccc(F)cc2)cc1	-5	-5	9	1	9	.
Cc1cc(SCC(=O)N/N=C/c2ccc(O)cc2O)nc2ccccc12	2	23*	-2	0	2	-8
Cc1cc(N2CC(C(=O)NCc3cccs3)CC2=O)ccc1C(C)C (stereo not drawn)	-2	18*	0	-2	5	2
COc1ccc(NC(=O)N(C)C[C@H]2OCc3cnnn3CCCC(=O)N([C@H](C)CO)C[C@@H]2C)c(OC)c1	.	21*	-2	.	-3	0
COCc1cc(C)nc(SCC(=O)Nc2ccc3c(c2)OCO3)c1C#N	0	17*	-8	1	0	0
C[C@H]1C(=O)N2[C@@H](C[C@]3(c4c[nH]c5ccccc45)c4ccccc4N(S(=O)(=O)c4ccccc4)[C@H]23)C(=O)N1C	.	-2	10	.	.	.
SMILES	DAGLB inh	SIAE inh	ABHD4 inh	HTRA1 inh	TCR-CD3 inh	SIAE inh conf
CCC(C#Cc1ccccc1)N(C)C(N)=NC(=O)/C=C/c1ccccc1 (stereo not drawn)	.	4	-1	.	.	.
Cc1cc(C(=O)N/N=C/c2ccc([N+](=O)[O-])cc2)c2ccccc2n1	0	-4	-3	4	8	.
C[C@]1(C(=O)NCCN2CCOCC2)C=C[C@@H](Cc2ccccc2)N1C(=O)c1ccccc1	1	21*	-1	19	3	-2
O=C(NCCCN1CCOCC1)c1ccc(S(=O)(=O)Nc2ccccc2F)cc1	2	17*	3	-1	0	-2
COc1cccc(CN(C)[C@H]2C[C@H]3c4[nH]c5ccccc5c4CCN3C[C@H]2[C@H](C)O)c1OC	.	6	8	.	5	.
Cc1ccc(-n2c(CNc3ccc(F)cc3)nnc2SCC(=O)O)cc1	.	20*	2	.	4	4
CCCNS(=O)(=O)c1cccc(C(=O)NNC(=O)c2cc(C)oc2C)c1	2	17*	2	2	-6	-6
CN(C)c1ccc(C(=O)Nc2nnc(-c3ccc(Cl)cc3)o2)cc1	6	18*	-2	15	2	5
COc1ccccc1OCc1ccc(C(=O)N2CCOCC2)o1	-1	20*	0	2	-4	4
Cc1cc(N/N=C/c2c(O)ccc3ccccc23)nc(-c2ccccc2O)n1	1	21*	9	-3	1	-7
CN(C)CCN(C(=O)C1CCN(S(=O)(=O)c2cccs2)CC1)c1nc2c(F)cccc2s1	-1	19*	4	0	-3	-1
COc1cc(-c2nc3ccccn3c2/N=C/c2cc(OC)c(OC)c(OC)c2)ccc1O	1	28*	6	-4	1	16
Fc1ccc2nc(Nc3nc4cc5c(cc4s3)OCCO5)sc2c1	-2	32*	12	-15	-8	6
COC(=O)[C@]12C[C@H](CC(=O)N3CCCC3)C(=O)N(Cc3ccc(Cl)cc3Cl)C1=C[C@H](COCc1ccccc1)O[C@@H]2C	.	-9	-1	.	.	.
CCOc1ccccc1CN1CCNC(=O)C1CC(=O)NCCCn1cccn1 (stereo not drawn)	-2	6	6	7	2	.
Nc1ccc(-c2nc3ccc(N)cc3[nH]2)cc1	0	25*	15	10	-9	8
C[C@@H](c1ccccc1)N1C[C@@H](COCc2ccccc2)Oc2cc(N3CC[C@@H](N(C)C)C3)ccc2S1(=O)=O	.	18*	19	.	3	9
CN(C)CC(=O)Nc1nc(-c2ccccc2)cs1	-1	1	3	2	10	.
CC(C)(C)c1cccc(N/C(=C\C(=O)c2ccccc2)c2ccccc2)c1	.	0	-9	.	6	.
CCOc1cc(N2CCOCC2)c(OCC)cc1NC(=O)c1ccc(NC(C)=O)cc1	-2	23*	2	2	-2	3
Cc1cc(-c2csc(N)n2)c(C)n1-c1ccc(Cl)c(Cl)c1	14	-6	14	31	-12	.
O=C(O)CNc1ccccc1C(=O)O	2	38*	9	-1	-3	1
O=C(COC(=O)c1ccc(CSc2ccc(Cl)cc2)cc1)Nc1ccccc1	-2	20*	1	-3	1	-4
NC(=O)COC(=O)c1c2c(nc3ccccc13)CCCCC2	-1	17*	-6	2	-2	3
